Experimental data published in ChEMBL document CHEMBL1136233, “Bisphosphonates derived from fatty acids are potent inhibitors of Trypanosoma cruzi farnesyl pyrophosphate synthase” (Bioorg Med Chem Lett, 2003).

Key:
[1] = tested on: Trypanosoma cruzi; assay: Inhibitory concentration against Trypanosoma cruzi (epimastigotes); type: functional, organism-based
Procedure, shortened: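 Epimastigote growth inhibition; IC50 values are the means of three experiments.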

[2] = tested on: Trypanosoma cruzi; assay: Inhibitory concentration against Trypanosoma cruzi (amastigotes); type: functional, organism-based
[3] = tested on: Trypanosoma cruzi; assay: Maximum inhibitory activity against Trypanosoma cruzi (amastigotes)
[4] = tested on: Trypanosoma cruzi; assay: Maximum inhibitory activity against Trypanosoma cruzi (amastigotes); type: functional

Row | IC50 [1] [µM] | IC50 ([2]; Trypanosoma cruzi) [µM] | IC50 [2] [µM] | SMILES | Inhibition [3] [%] | Inhibition [4] [%]
1 | > 70 |  |  | CCCCCCCCC(P(=O)(O)O)P(=O)(O)O |  | 
2 | > 70 | > 50 |  | CCCCC(P(=O)(OCC)OCC)P(=O)(OCC)OCC |  | 
3 | > 50 |  |  | CCCCCCCC(P(=O)(OCC)OCC)P(=O)(OCC)OCC |  | 
4 | > 50 |  |  | CCCCCCCCCC(P(=O)(OCC)OCC)P(=O)(OCC)OCC |  | 
5 | > 50 |  |  | CCCCCCC(P(=O)(OCC)OCC)P(=O)(OCC)OCC |  | 
6 | > 50 | > 50 |  | CCCCCCCCC(P(=O)(OCC)OCC)P(=O)(OCC)OCC |  | 
7 | > 70 |  |  | CCCCCCCCCC(P(=O)(O)O)P(=O)(O)O |  | 
8 | > 50 |  |  | CCCCCC(P(=O)(OCC)OCC)P(=O)(OCC)OCC |  | 

Further lines, the molecule ahead of its results:

Row | SMILES | IC50 [1] [µM] | IC50 ([2]; Trypanosoma cruzi) [µM] | IC50 [2] [µM] | Inhibition [3] [%] | Inhibition [4] [%]
9 | CCCCCCCC(O)(P(=O)(O)O)P(=O)(O)O | > 70 | > 70 |  | 41 | 
10 | CCCC(O)(P(=O)(O)O)P(=O)(O)O | > 70 |  |  |  | 
11 | CCCCCC(O)(P(=O)(O)O)P(=O)(O)O | > 70 | > 70 |  | 34 | 
12 | CCCC(P(=O)(OCC)OCC)P(=O)(OCC)OCC | > 70 | > 70 |  |  | 27
13 | CCCCCCCCCCCCCC(O)(P(=O)(O)O)P(=O)(O)O |  | > 70 |  |  | 10
14 | CCCCCCCC(P(=O)(O)O)P(=O)(O)O | > 70 | > 70 |  |  | 49
15 | CCCCC(P(=O)(O)O)P(=O)(O)O | > 70 | > 70 |  |  | 
16 | CCCCCCCCC(O)(P(=O)(O)O)P(=O)(O)O | > 70 |  |  |  | 
17 | CCCC(P(=O)(O)O)P(=O)(O)O | > 100 | > 90 |  |  | 28
18 | CCCCCCCCCC(O)(P(=O)(O)O)P(=O)(O)O | > 70 |  |  |  | 
19 | CCCCCCC(O)(P(=O)(O)O)P(=O)(O)O |  |  | 18.1 |  | 
20 | CCCCCC(P(=O)(O)O)P(=O)(O)O | > 70 |  |  |  | 
21 | CCOP(=O)(OCC)C(CC)P(=O)(OCC)OCC |  | > 70 |  |  | 
22 | CCC(P(=O)(O)O)P(=O)(O)O | > 100 | > 100 |  |  | 21
23 | CCCCCCC(P(=O)(O)O)P(=O)(O)O | > 70 | > 70 |  |  | 47
